{"source": "ChEMBL document CHEMBL1177721", "about": "“Cytotoxicity of artesunic acid homo- and heterodimer molecules toward sensitive and multidrug-resistant CCRF-CEM leukemia cells” (J Med Chem, 2010)", "assay_type_in_all_cases": "functional, cell-based", "key": {"[1]": {"system": "ADR5000 cell line", "assay": "Cytotoxicity against human CEM/ADR5000 by XTT assay", "procedure,_shortened": "(§1)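 XTT (tetrazolium cleavage by cellular dehydrogenases to formazan) read on plate reader. Cells kept in RPMI-1640 with 10% heat-inactivated FCS, 1% penicillin/streptomycin, 37 °C, 5% CO2. CEM/ADR5000 pulsed with 5000 ng/mL doxorubicin for 3 days every other week to keep P-glycoprotein overexpression. IC50 from dose-response curves, mean ± SD of two to three independent experiments, three parallel measurements each.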"}, "[2]": {"system": "CCRF-CEM", "assay": "Cytotoxicity against human CCRF-CEM by XTT assay", "procedure,_shortened": "as §1"}, "[3]": {"system": "ADR5000 cell line", "assay": "Increase in ROS generation in human CEM/ADR5000 cells at 0 01 ug/ml after 72 hrs using 2',7'-dichlorodihydrofluoresceine diacetate staining by flow cytometry"}, "[4]": {"system": "ADR5000 cell line", "assay": "Cell cycle arrest in human CEM/ADR5000 cells assessed as accumulation at G0/G1 phase 10 ug/ml after 48 hrs using propidium iodide staining by flow cytometry", "procedure,_shortened": "(§2)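 Nicoletti assay: cells were stained with propidium iodide and read by flow cytometry, counting 10 000 cells per sample. Cells were grown in RPMI-1640 with 10% heat-inactivated FCS and 1% penicillin/streptomycin at 37 °C under 5% CO2. To keep P-glycoprotein overexpressed, CEM/ADR5000 cells were given 5000 ng/mL doxorubicin for 3 days every other week.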"}, "[5]": {"system": "ADR5000 cell line", "assay": "Induction of apoptosis in human CEM/ADR5000 cells at 2 ug/mL after 48 hrs using propidium iodide staining by flow cytometry"}, "[6]": {"system": "ADR5000 cell line", "assay": "Cell cycle arrest in human CEM/ADR5000 cells assessed as accumulation at G2/M phase 0.01 ug/ml after 48 hrs using propidium iodide staining by flow cytometry", "procedure,_shortened": "as §2"}, "[7]": {"system": "ADR5000 cell line", "assay": "Increase in ROS generation in human CEM/ADR5000 cells at 0 001 ug/ml after 24 hrs using 2',7'-dichlorodihydrofluoresceine diacetate staining by flow cytometry", "procedure,_shortened": "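Intracellular ROS measured by H2DCFDA staining and flow cytometry. Cells at 5 × 10^5 cells/mL exposed to a range of concentrations, sampled at 6, 24, 48 and 72 h. Fluorescence histograms overlaid on untreated controls. Levels normalised to the median of three nontreated controls.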"}, "[8]": {"system": "ADR5000 cell line", "assay": "Cell cycle arrest in human CEM/ADR5000 cells assessed as accumulation at G0/G1 phase 1 ug/ml after 48 hrs using propidium iodide staining by flow cytometry"}, "[9]": {"system": "ADR5000 cell line", "assay": "Increase in ROS generation in human CEM/ADR5000 cells at 1 ug/ml after 6 hrs 2',7'-dichlorodihydrofluoresceine diacetate staining by flow cytometry"}, "[10]": {"system": "ADR5000 cell line", "assay": "Induction of apoptosis in human CEM/ADR5000 cells at 1 ug/mL after 24 hrs using propidium iodide staining by flow cytometry", "procedure,_shortened": "as §2"}}, "note": "Active and inactive are the calls of the source. No cut-off for these calls is given here.", "data": [{"smiles": "C[C@@H]1CC[C@H]2[C@@H](C)C(=O)O[C@@H]3O[C@@]4(C)CC[C@@H]1[C@]32OO4", "note": "[ARTEMISININ]", "values": [{"measurement": "IC50", "setting": "[1]", "result": 26.9, "unit": "µM"}, {"measurement": "IC50", "setting": "[2]", "result": 36.9, "unit": "µM"}]}, {"smiles": "C=C(C)[C@@H]1CC[C@]2(COC(=O)CCC(=O)O[C@@H]3O[C@@H]4O[C@@]5(C)CC[C@H]6[C@H](C)CC[C@@H]([C@H]3C)[C@@]46OO5)CC[C@]3(C)[C@H](CC[C@@H]4[C@@]5(C)CC[C@H](O)C(C)(C)[C@@H]5CC[C@]43C)[C@@H]12", "values": [{"measurement": "IC50", "setting": "[1]", "result": 11.9, "unit": "µM"}, {"measurement": "IC50", "setting": "[2]", "result": 9.7, "unit": "µM"}]}, {"smiles": "C=C(C)[C@@H]1CC[C@]2(COC(C)=O)CC[C@]3(C)[C@H](CC[C@@H]4[C@@]5(C)CC[C@H](OC(=O)CCC(=O)O[C@@H]6O[C@@H]7O[C@@]8(C)CC[C@H]9[C@H](C)CC[C@@H]([C@H]6C)[C@@]79OO8)C(C)(C)[C@@H]5CC[C@]43C)[C@@H]12", "values": [{"measurement": "IC50", "setting": "[1]", "result": 20.8, "unit": "µM"}, {"measurement": "IC50", "setting": "[2]", "result": 31.9, "unit": "µM"}]}, {"smiles": "C[C@H]1[C@H](OC(=O)CCC(=O)O)O[C@@H]2O[C@@]3(C)CC[C@H]4[C@H](C)CC[C@@H]1[C@@]24OO3", "note": "[ARTESUNATE]", "values": [{"measurement": "Activity", "setting": "[3]", "result": "Active"}, {"measurement": "Activity", "setting": "[4]", "result": "Active"}, {"measurement": "Activity", "setting": "[5]", "result": "Active"}, {"measurement": "IC50", "setting": "[1]", "result": 1.2, "unit": "µM"}, {"measurement": "Activity", "setting": "[6]", "result": "Active"}, {"measurement": "IC50", "setting": "[2]", "result": 1.8, "unit": "µM"}]}, {"smiles": "C=C(C)[C@@H]1CC[C@]2(COC(=O)CCC(=O)O[C@@H]3O[C@@H]4O[C@@]5(C)CC[C@H]6[C@H](C)CC[C@@H]([C@H]3C)[C@@]46OO5)CC[C@]3(C)[C@H](CC[C@@H]4[C@@]5(C)CC[C@H](OC(=O)CCC(=O)O[C@@H]6O[C@@H]7O[C@@]8(C)CC[C@H]9[C@H](C)CC[C@@H]([C@H]6C)[C@@]79OO8)C(C)(C)[C@@H]5CC[C@]43C)[C@@H]12", "values": [{"measurement": "IC50", "setting": "[1]", "result": 42.1, "unit": "µM"}, {"measurement": "IC50", "setting": "[2]", "result": 42.9, "unit": "µM"}]}, {"smiles": "C=C(C)[C@@H]1CC[C@]2(CO)CC[C@]3(C)[C@H](CC[C@@H]4[C@@]5(C)CC[C@H](O)C(C)(C)[C@@H]5CC[C@]43C)[C@@H]12", "note": "[BETULIN]", "values": [{"measurement": "IC50", "setting": "[1]", "result": 56.5, "unit": "µM"}, {"measurement": "IC50", "setting": "[2]", "result": 50.8, "unit": "µM"}]}, {"smiles": "C[C@H]1[C@H](OC(=O)CCC(=O)NCCCNC(=O)CCC(=O)O[C@@H]2O[C@@H]3O[C@@]4(C)CC[C@H]5[C@H](C)CC[C@@H]([C@H]2C)[C@@]35OO4)O[C@@H]2O[C@@]3(C)CC[C@H]4[C@H](C)CC[C@@H]1[C@@]24OO3", "values": [{"measurement": "Activity", "setting": "[7]", "result": "Active"}, {"measurement": "Activity", "setting": "[5]", "result": "Active"}, {"measurement": "IC50", "setting": "[1]", "result": 0.2, "unit": "µM"}, {"measurement": "Activity", "setting": "[8]", "result": "Active"}, {"measurement": "IC50", "setting": "[2]", "result": 1.2, "unit": "µM"}]}, {"smiles": "COc1cccc2c1C(=O)c1c(O)c3c(c(O)c1C2=O)C[C@@](O)(C(=O)CO)C[C@@H]3O[C@H]1C[C@H](N)[C@H](O)[C@H](C)O1", "note": "[DOXORUBICIN]", "values": [{"measurement": "Activity", "setting": "[9]", "result": "inactive"}, {"measurement": "Activity", "setting": "[10]", "result": "Active"}, {"measurement": "IC50", "setting": "[1]", "result": "> 5.2", "unit": "µM"}, {"measurement": "IC50", "setting": "[2]", "result": 0.0369, "unit": "µM"}]}]}
